In assay [1] the target is T1, UDP-N-acetylmuramoyl-tripeptide--D-alanyl-D-alanine ligase (Streptococcus pneumoniae, UniProt Q9ZHC3).
T1 sequence (Q9ZHC3 whole entry): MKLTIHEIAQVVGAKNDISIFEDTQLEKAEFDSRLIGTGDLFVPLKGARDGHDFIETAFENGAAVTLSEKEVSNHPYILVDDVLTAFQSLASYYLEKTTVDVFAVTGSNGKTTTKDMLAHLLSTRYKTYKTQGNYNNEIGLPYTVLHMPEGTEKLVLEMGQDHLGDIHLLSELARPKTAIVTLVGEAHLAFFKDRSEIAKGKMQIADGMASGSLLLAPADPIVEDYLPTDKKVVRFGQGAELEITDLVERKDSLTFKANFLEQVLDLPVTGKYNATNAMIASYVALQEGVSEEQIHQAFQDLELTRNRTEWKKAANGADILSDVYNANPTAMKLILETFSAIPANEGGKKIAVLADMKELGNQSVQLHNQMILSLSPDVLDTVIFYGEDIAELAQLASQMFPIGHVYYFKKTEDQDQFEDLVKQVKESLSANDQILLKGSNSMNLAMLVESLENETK
Briefly: Inhibition of Streptococcus pneumoniae MurF ligase using D-Ala-D-Ala as substrate after 15 mins by malachite green assay. The gist of the method: (§1)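 Purified S. pneumoniae MurF in 50 mM Hepes pH 8.0 with 50 mM MgCl2, 0.005% Triton X-114, 100 µM D-Ala-D-Ala, 50 µM UMtri-L-Lys and 250 µM ATP, with 5% DMSO final. After 15 min at 37 °C, Biomol reagent was added and absorbance read at 650 nm, in duplicate. RA was taken against a 5% DMSO control. IC50 was the 50% RA point from seven concentrations.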

Assay [2] deals with Escherichia coli. The experiment in a line: Antibacterial activity against Escherichia coli AB734 assessed as growth inhibition by broth microdilution method. It is filed as functional. Put shortly:
(§2)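 MICs by broth microdilution in Mueller-Hinton broth following CLSI guidelines.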

Assay [3] has as its system Escherichia coli. The experiment in a line: Antibacterial activity against Escherichia coli AB734 assessed as growth inhibition by broth microdilution method in presence of polymyxin B nonapeptide. Format: functional. Put shortly: (§3)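 Broth microdilution MIC in Mueller-Hinton broth per CLSI, run with 4 µg/mL polymyxin B nonapeptide to permeabilize the outer membrane.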

The subject of assay [4] is Escherichia coli. The experiment in a line: Antibacterial activity against Escherichia coli SM1411 harboring acrAB deletion mutant assessed as growth inhibition by broth microdilution method. It is filed as functional. The gist of the method: (§4)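 MIC by broth microdilution in Mueller-Hinton broth following CLSI guidelines. ES100 is the tolC derivative of AB734, and SM1411 is the acrAB derivative of 1411; both are efflux-deficient E. coli strains. Growth inhibition was read as the minimum inhibitory concentration.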

Assay [5] in a line: Inhibition of Escherichia coli MurF ligase using D-Ala-D-Ala as substrate after 15 mins by malachite green assay. Put shortly: (§5)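 After 15 min at 37 °C, Biomol reagent was added and phosphate read at 650 nm, in duplicate. RA was taken relative to a 5% DMSO control. IC50 was taken as the concentration giving 50% RA, from seven concentrations.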
The test system of assay [6] is Escherichia coli. Briefly: Antibacterial activity against Escherichia coli 1411 assessed as growth inhibition by broth microdilution method in presence of polymyxin B nonapeptide. It is filed as functional. The gist of the method:
as §3

The test system of assay [7] is Escherichia coli. Briefly: Antibacterial activity against Escherichia coli ES100 harboring tolC deletion mutant assessed as growth inhibition by broth microdilution method. Format: functional. The gist of the method:
as §4

The subject of assay [8] is Staphylococcus aureus. The experiment in a line: Antibacterial activity against Staphylococcus aureus SH1000 assessed as decrease in membrane integrity at 4 times MIC by BacLight assay. Format: functional, organism-based. The gist of the method: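 Membrane damage was measured with the BacLight assay in cells exposed to compound at 4 × MIC and compared with a drug-free control.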

The subject of assay [9] is Staphylococcus aureus. Briefly: Antibacterial activity against Staphylococcus aureus SH1000 assessed as growth inhibition by broth microdilution method. Format: functional. Put shortly:
as §2

In assay [10] the test system is Escherichia coli. Briefly: Antibacterial activity against Escherichia coli 1411 assessed as growth inhibition by broth microdilution method. Format: functional. The gist of the method: as §2
Assay [11] addresses T2, UDP-N-acetylmuramoyl-tripeptide--D-alanyl-D-alanine ligase (Streptococcus pneumoniae) (UniProt Q9ZHC3).
T2 sequence (whole entry): T1 sequence (Q9ZHC3 whole entry)
The experiment in a line: Inhibition of Streptococcus pneumoniae MurF ligase using D-Ala-D-Ala as substrate assessed as residual activity at 250 uM after 15 mins by malachite green assay. Put shortly:
as §1

The subject of assay [12] is Escherichia coli. Briefly: Inhibition of […] MurF ligase using D-Ala-D-Ala as substrate assessed as residual activity at 250 uM after 15 mins by malachite green assay. Put shortly: as §5
Assay [13] deals with T2, UDP-N-acetylmuramoyl-tripeptide--D-alanyl-D-alanine ligase (Streptococcus pneumoniae). Briefly: Inhibition of Streptococcus pneumoniae MurF ligase using D-Ala-D-Ala as substrate assessed as residual activity at 100 uM after 15 mins by malachite green assay. Put shortly: as §1
The subject of assay [14] is Escherichia coli. The experiment in a line: Inhibition of […] MurF ligase using D-Ala-D-Ala as substrate assessed as residual activity at 100 uM after 15 mins by malachite green assay. Put shortly: as §5

Each structure is given as a SMILES string. pIC50: −log10 of the molar value. Calls of active or inactive are those of the source. No cut-off for these calls is given here. Some results are limits rather than exact numbers.

With `Cl.N#Cc1c(NC(=O)c2cc(OCCNC(=N)N)ccc2Cl)sc2c1CCN(Cc1ccccc1)C2`, the pIC50 in [1] is 4.26; in [5] it was 4.24. Besides, the MIC in the assay with Escherichia coli [2] is 32 µg/mL; in the assay with Escherichia coli [3], 16 µg/mL; with Escherichia coli [4], 32 µg/mL; with Escherichia coli [6] it was 16 µg/mL; in the assay with Escherichia coli [7], 8 µg/mL; in the assay with Staphylococcus aureus [9], 8 µg/mL. In addition, in the assay on Escherichia coli [10], the MIC was 32 µg/mL. In addition, the result in the assay with Staphylococcus aureus [8] was inactive.

On to `N#Cc1c(NC(=O)c2cc(OCCN)ccc2Cl)sc2c1CCNC2`, for which the MIC in the assay with Escherichia coli [2], with Escherichia coli [3], in the assay on Escherichia coli [4], in the assay on Escherichia coli [6], with Escherichia coli [7] and in the assay with Staphylococcus aureus [9] was above 256 µg/mL in each case. Also, in the assay on Escherichia coli [10], the MIC was above 256 µg/mL. Moreover, the Activity was determined as 85% in [11] and 65% in the assay on Escherichia coli [12].

As to `COC(=O)c1ccc(CN2CCc3c(sc(NC(=O)c4cc(OCCNC(=O)C(F)(F)F)ccc4Cl)c3C#N)C2)cc1`, the MIC with Escherichia coli [2], with Escherichia coli [3], in the assay with Escherichia coli [4], in the assay with Escherichia coli [6], with Escherichia coli [7] and with Staphylococcus aureus [9] was above 256 µg/mL each time. Besides, the MIC in the assay on Escherichia coli [10] was above 256 µg/mL. This molecule also had a pIC50 in [5] of 3.59. The Activity in [11] was 55%.

With `COC(=O)c1ccc(CN2CCc3c(sc(NC(=O)c4cc(OCCNC(=N)N)ccc4Cl)c3C#N)C2)cc1.Cl`, the values for the pIC50 in [1] and in [5] were 4.43 and 4.10, respectively. For the same molecule, the MIC in the assay with Escherichia coli [2] was found to be 64 µg/mL; in the assay on Escherichia coli [3] it was 32 µg/mL; in the assay with Escherichia coli [4], 16 µg/mL; in the assay with Escherichia coli [6], 32 µg/mL; in the assay on Escherichia coli [7], 8 µg/mL; in the assay on Staphylococcus aureus [9], 8 µg/mL. Moreover, the MIC in the assay on Escherichia coli [10] was determined as 64 µg/mL. Also, the result with Staphylococcus aureus [8] was inactive.

Regarding `N#Cc1ccc(COc2ccc(Cl)c(C(=O)Nc3sc4c(c3C#N)CCCC4)c2)cc1`, the figures for the Activity (in assay [13]; in the assay with Escherichia coli [14]) were 102% and 97%, respectively.

With `N#Cc1ccc(CN2CCc3c(sc(NC(=O)c4cc(OCCNC(=O)C(F)(F)F)ccc4Cl)c3C#N)C2)cc1`, the MIC in the assay on Escherichia coli [2], with Escherichia coli [3], with Escherichia coli [4], with Escherichia coli [6], with Escherichia coli [7] and with Staphylococcus aureus [9] was above 256 µg/mL throughout. The MIC in the assay on Escherichia coli [10] was above 256 µg/mL. Also, the Activity in assay [11] was 55%; in the assay with Escherichia coli [12] it was 45%.

On to `N#Cc1c(NC(=O)c2cccc(OCc3ccc(Cl)cc3)c2)sc2c1CCCC2`, for which the Activity in [13] is 102%; in the assay with Escherichia coli [14], 97%.

For the molecule `N#Cc1c(NC(=O)c2cc(OCCNC(=O)C(F)(F)F)ccc2Cl)sc2c1CCNC2.O=C(O)C(F)(F)F`, the MIC in the assay with Escherichia coli [2], in the assay with Escherichia coli [3], in the assay on Escherichia coli [4], with Escherichia coli [6], in the assay on Escherichia coli [7] and in the assay on Staphylococcus aureus [9] was above 256 µg/mL each time. In the assay with Escherichia coli [10], the MIC is above 256 µg/mL. The Activity in [11] turned out to be 99%; with Escherichia coli [12], 91%.

With `N#Cc1c(NC(=O)c2cccc(OCC3CCCC3)c2)sc2c1CCCC2`, the values for the Activity (in [13]; with Escherichia coli [14]) were 81% and 99%, respectively.

Turning to `Cl.N#Cc1ccc(CN2CCc3c(sc(NC(=O)c4cc(OCCNC(=N)N)ccc4Cl)c3C#N)C2)cc1`, the pIC50 in assay [1] was 4.21; in assay [5], 4.18. Moreover, the MIC in the assay with Escherichia coli [2] was 256 µg/mL; in the assay on Escherichia coli [3] it was 32 µg/mL; with Escherichia coli [4], 16 µg/mL; with Escherichia coli [6], 32 µg/mL; in the assay on Escherichia coli [7] it was 16 µg/mL; in the assay on Staphylococcus aureus [9], 16 µg/mL. The minimal inhibitory concentration (MIC) in the assay on Escherichia coli [10] was found to be 128 µg/mL. In addition, the result with Staphylococcus aureus [8] was inactive.

As to `N#Cc1c(NC(=O)c2cccc(OCCCN)c2)sc2c1CCCC2`, the results for the Activity (in assay [11]; with Escherichia coli [12]) were 53% and 75%, respectively.

For the molecule `N#Cc1c(NC(=O)c2cccc(OCCN)c2)sc2c1CCCC2`, the Activity stood at 98% in assay [13] and 93% with Escherichia coli [14].

Turning to `N#Cc1c(NC(=O)c2cc(OCCNC(=O)C(F)(F)F)ccc2Cl)sc2c1CCN(Cc1cccc(O)c1)C2`, the MIC in the assay with Escherichia coli [2], in the assay on Escherichia coli [3], with Escherichia coli [4], with Escherichia coli [6], in the assay with Escherichia coli [7] and in the assay on Staphylococcus aureus [9] was above 256 µg/mL in each case. Further, the MIC with Escherichia coli [10] is above 256 µg/mL. The Activity is 71% in assay [11] and 56% with Escherichia coli [12].

With `COc1ccc(CN2CCc3c(sc(NC(=O)c4cc(OCCN)ccc4Cl)c3C#N)C2)cc1`, the figures for the pIC50 in assay [1] and in assay [5] were 3.90 and 4.14, respectively. Besides, the MIC with Escherichia coli [2] is 128 µg/mL; in the assay with Escherichia coli [3], 64 µg/mL; in the assay on Escherichia coli [4], 64 µg/mL; with Escherichia coli [6], 64 µg/mL; in the assay on Escherichia coli [7], 32 µg/mL; in the assay with Staphylococcus aureus [9], 128 µg/mL. Moreover, in the assay on Escherichia coli [10], the MIC stood at 128 µg/mL. Moreover, in the assay on Staphylococcus aureus [8], the outcome was inactive.

For the molecule `CC(C)(C)OC(=O)N1CCc2c(sc(NC(=O)c3cc(OCCNC(=O)C(F)(F)F)ccc3Cl)c2C#N)C1`, the MIC in the assay with Escherichia coli [2], in the assay on Escherichia coli [3], with Escherichia coli [4], with Escherichia coli [6], in the assay with Escherichia coli [7] and in the assay on Staphylococcus aureus [9] was above 256 µg/mL in each case. The MIC in the assay on Escherichia coli [10] was above 256 µg/mL. Moreover, the Activity in assay [11] came out at 96%; in the assay on Escherichia coli [12], 102%.

With `N#Cc1c(NC(=O)c2cccc(OCn3cccn3)c2)sc2c1CCCC2`, the results for the Activity (in [13]; in the assay with Escherichia coli [14]) were 89% and 85%, respectively.

With `CC(=O)Oc1ccc(C2CCc3c(sc(NC(=O)c4cc(OCCNC(=O)C(F)(F)F)ccc4Cl)c3C#N)C2)cc1` (configuration not stated), the Activity in [11] was 98%; in the assay with Escherichia coli [12], 101%.

As for `N#Cc1c(NC(=O)c2cc(OCc3ccccc3)ccc2Cl)sc2c1CCCC2`, the values for the Activity (in [13]; with Escherichia coli [14]) were 81% and 82%, respectively.

For `N#Cc1c(NC(=O)c2cc(OCCNC(=O)C(F)(F)F)ccc2Cl)sc2c1CCN(Cc1ccccc1)C2`, the pIC50 in [1] was 3.76. Besides, the MIC with Escherichia coli [2], with Escherichia coli [3], with Escherichia coli [4], with Escherichia coli [6], in the assay with Escherichia coli [7] and in the assay on Staphylococcus aureus [9] was above 256 µg/mL each time. Also, the MIC in the assay with Escherichia coli [10] is above 256 µg/mL. In the assay with Escherichia coli [12], the Activity stood at 46%.

In the case of `N#Cc1c(NC(=O)c2cc(OCC(N)=O)ccc2Cl)sc2c1CCCC2`, the Activity in assay [11] came to 87%; in the assay with Escherichia coli [12] it was 74%.

As for `N#Cc1c(NC(=O)c2cc(OCCNC(=N)N)ccc2Cl)sc2c1CCC(c1ccc(O)cc1)C2` (configuration not stated), in the assay with Staphylococcus aureus [8], the outcome was inactive.

For the origin of these results see ChEMBL document CHEMBL3112403, “Design, synthesis and evaluation of second generation MurF inhibitors based on a cyanothiophene scaffold” (Eur J Med Chem, 2014).
